What is called inhibition is the percentage by which the read-out fell short of the control.

The assay relates to HT-29. In words: Inhibition of side population in human HT-29 cells at 100 uM after 90 mins using vybrant dyecycle violet staining by FACS analysis. In kind it is functional. Conditions: HT-29, 1.5 h. The essentials:
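HT-29 cells were stained in medium with Vybrant DyeCycle Violet for 90 min at 37 °C, centrifuged and washed with medium. Side-population cells were identified by flow cytometry histograms. The reference control was verapamil, which blocks the transporter responsible for dye exclusion. Results are % side-population inhibition ± SD.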
In general terms: Flow cytometry measures light scatter and fluorescence of single cells or particles in a stream.

As for `COc1ccc(CCN(C)CCCC(C#N)(c2ccc(OC)c(OC)c2)C(C)C)cc1OC` (stereo unspecified), the inhibition at 100 µM was determined as 95%.

Values taken from ChEMBL document CHEMBL3085637, “Synthesis and anticancer potential of certain novel 2-oxo-N'-(2-oxoindolin-3-ylidene)-2H-chromene-3-carbohydrazides” (Eur J Med Chem, 2013).
